According to ChEMBL document CHEMBL1156565, “Discovery of (R)-4-(8-fluoro-2-oxo-1,2-dihydroquinazolin-3(4H)-yl)-N-(3-(7-methyl-1H-indazol-5-yl)-1-oxo-1-(4-(piperidin-1-yl)piperidin-1-yl)propan-2-yl)piperidine-1-carboxamide (BMS-694153): a potent antagonist of the human calcitonin gene-related peptide receptor for migraine with rapid and …” (J Med Chem, 2008):
≈ marks a conversion by molar mass, not a printed value. Calls of active or inactive are those of the source. The calls are words filed in the database; no cut-off is given here.

Experiments:
[1] = Ex vivo inhibition of human alpha CGRP-induced artery dilation in human intracranial artery preincubated for 30 mins; assay type: functional
How it was run: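 Wire-mounted human intracranial artery rings were preincubated 30 min with a single antagonist concentration (0.1-30 nM). They were then contracted with 10 mM K+ and given increasing hαCGRP to full relaxation. The CGRP curve shift was analysed by Schild analysis.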

[2] = Ex vivo effect on basal artery tension in human coronary artery assessed as contractility; assay type: functional, tissue-based
How it was run: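 Contractility was measured in wire-mounted ex vivo human artery rings at up to 10 µM compound. Serotonin (10 µM) was added at the end of each session to give maximal contraction.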

Callithrix jacchus [3] = assay: Inhibition of human alpha CGRP-induced increase in facial blood flow in marmoset at 0.03 mg/kg, sc after 15, 60 and 105 mins by laser Doppler flowmetry; assay type: functional, organism-based; parameters: dose 0.03 mg/kg
How it was run: (§1)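 Anesthetised marmosets received hRCGRP 10 µg/kg IV at 45 min intervals (-30, 15, 60 and 105 min); antagonist given SC at 0 min (dose range 0.003-0.03 mg/kg), vehicle-treated group run in parallel. Facial blood flow increase after each CGRP challenge read by laser Doppler flowmetry; plasma drug levels sampled at the 15 min test time.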

Callithrix jacchus [4] = assay: Inhibition of human alpha CGRP-induced increase in facial blood flow in marmoset at 0.01 mg/kg, sc after 60 and 105 mins by laser Doppler flowmetry; assay type: functional, organism-based; parameters: dose 0.01 mg/kg; how it was run: as §1
Callithrix jacchus [5] = assay: Inhibition of human alpha CGRP-induced increase in facial blood flow in marmoset at 0.01 mg/kg, sc after 15 mins by laser Doppler flowmetry; assay type: functional, organism-based; parameters: dose 0.01 mg/kg
How it was run: (§2)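 Anesthetized marmosets received iv hαCGRP (10 µg/kg) at -30, 15, 60 and 105 min. Antagonist was given sc at 0 min. Facial blood flow changes were measured by laser Doppler flowmetry and compared with vehicle-treated animals.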

Callithrix jacchus [6] = assay: Inhibition of human alpha CGRP-induced increase in facial blood flow in marmoset at 0.003 mg/kg, sc by laser Doppler flowmetry; assay type: functional, organism-based; parameters: dose 0.003 mg/kg; how it was run: as §2
[7] = Oral bioavailability in Sprague-Dawley rat; assay type: ADME, organism-based; conditions: in vivo
[8] = Oral bioavailability in cynomolgus monkey; assay type: ADME, organism-based, Macaca fascicularis; conditions: in vivo
[9] = Intrinsic permeability across human Caco-2 cells; assay type: ADME, cell-based; conditions: read-out: IP
[10] = Aqueous solubility of compound at pH 1 to 6.8; assay type: physicochemical
How it was run: (§3)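 Aqueous solubility measured over pH 1.0-6.8.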

Oryctolagus cuniculus [11] = assay: Cmax in New Zealand white rabbit at 0.5 mg/kg, iv; assay type: ADME, organism-based; parameters: dose 0.5 mg/kg, route intravenous; conditions: in vivo
How it was run: (§4)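 Rabbits given an iv dose of 0.5 mg/kg as the reference leg for intranasal dosing. Clearance, Vss and terminal half-life were derived from the plasma concentration-time profile.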

[12] = Tmax in New Zealand white rabbit at 0.5 mg/kg, iv; assay type: ADME, organism-based, Oryctolagus cuniculus; parameters: dose 0.5 mg/kg, route intravenous; conditions: in vivo; how it was run: as §4
Oryctolagus cuniculus [13] = assay: Total AUC in New Zealand white rabbit at 0.5 mg/kg, iv; assay type: ADME, organism-based; parameters: dose 0.5 mg/kg, route intravenous, time AUCmax; conditions: in vivo; how it was run: as §4
[14] = Clearance in New Zealand white rabbit at 0.5 mg/kg, iv; assay type: ADME, organism-based, Oryctolagus cuniculus; parameters: dose 0.5 mg/kg, route intravenous; conditions: in vivo; how it was run: as §4
[15] = Volume of distribution at steady state in New Zealand white rabbit at 0.5 mg/kg, iv; assay type: ADME, organism-based, Oryctolagus cuniculus; parameters: dose 0.5 mg/kg, route intravenous; conditions: in vivo, read-out: Vdss; how it was run: as §4
[16] = Half life in New Zealand white rabbit at 0.5 mg/kg, iv; assay type: ADME, organism-based, Oryctolagus cuniculus; parameters: dose 0.5 mg/kg, route intravenous; conditions: in vivo; how it was run: as §4
[17] = Tmax in New Zealand white rabbit at 0.1 mg/kg, intranasally; assay type: ADME, organism-based, Oryctolagus cuniculus; parameters: dose 0.1 mg/kg; conditions: in vivo, inhaled or intranasal
How it was run: (§5)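 Rabbits dosed intranasally by spraying a solution into the nasal cavity. Plasma concentrations followed for up to 24 h. Bioavailability was calculated against an iv leg given at 0.5 mg/kg.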

Oryctolagus cuniculus [18] = assay: Total AUC in New Zealand white rabbit at 0.1 mg/kg, intranasally; assay type: ADME, organism-based; parameters: route nasal, time AUCmax, dose 0.1 mg/kg; conditions: in vivo, inhaled_or_intranasal; how it was run: as §5
Oryctolagus cuniculus [19] = assay: Bioavailability in New Zealand white rabbit at 0.1 mg/kg, intranasally; assay type: ADME, organism-based; conditions: in vivo, inhaled_or_intranasal, 1.0 mg/kg, in the assay text read “1.0 mg/kg” for “0.1 mg/kg”; how it was run: as §5
[20] = Cmax in New Zealand white rabbit at 0.3 mg/kg, intranasally; assay type: ADME, organism-based, Oryctolagus cuniculus; parameters: route nasal, dose 0.3 mg/kg; conditions: in vivo, inhaled or intranasal; how it was run: as §5
[21] = Tmax in New Zealand white rabbit at 0.3 mg/kg, intranasally; assay type: ADME, organism-based, Oryctolagus cuniculus; parameters: dose 0.3 mg/kg; conditions: in vivo, inhaled or intranasal; how it was run: as §5
[22] = Total AUC in New Zealand white rabbit at 0.3 mg/kg, intranasally; assay type: ADME, organism-based, Oryctolagus cuniculus; parameters: time AUCmax, route nasal, dose 0.3 mg/kg; conditions: in vivo, inhaled or intranasal; how it was run: as §5
[23] = Bioavailability in New Zealand white rabbit at 0.3 mg/kg, intranasally; assay type: ADME, organism-based, Oryctolagus cuniculus; conditions: in vivo, inhaled or intranasal; how it was run: as §5
[24] = Drug level in New Zealand white rabbit after 24 hrs; assay type: ADME, organism-based, Oryctolagus cuniculus; conditions: in vivo, read-out: Drug uptake
How it was run: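 Plasma level of drug in rabbits measured 24 h after intranasal dosing of a sprayed solution.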

[25] = Bioavailability in intratracheally dosed Sprague-Dawley rat; assay type: ADME, organism-based; conditions: in vivo, inhaled or intranasal
[26] = Bioavailability in sc dosed Sprague-Dawley rat in presence of PG:D5W vehicle; assay type: ADME, organism-based; conditions: in vivo
How it was run: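 Rats dosed subcutaneously in PG:D5W vehicle to determine bioavailability.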

[27] = Bioavailability in sc dosed Sprague-Dawley rat in presence of PBS vehicle; assay type: ADME, organism-based; conditions: in vivo
[28] = Bioavailability in sc dosed cynomolgus monkey; assay type: ADME, organism-based, Macaca fascicularis; conditions: in vivo
How it was run: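 Cynomolgus monkeys dosed subcutaneously in PG:D5W vehicle to determine bioavailability.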

[29] = Fraction unbound in human serum at 10 uM; assay type: ADME, cell-free
How it was run: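 Serum protein binding measured in vitro with compound at 10 µM.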

[30] = target: T1, Calcitonin gene-related peptide type 1 receptor (Homo sapiens, UniProt O60894+Q16602); assay: Antagonist activity at human CGRP receptor in SK-N-MC cells assessed as inhibition of CGRP-stimulated cAMP production
T1 sequence (Q16602 whole entry, one chain of several): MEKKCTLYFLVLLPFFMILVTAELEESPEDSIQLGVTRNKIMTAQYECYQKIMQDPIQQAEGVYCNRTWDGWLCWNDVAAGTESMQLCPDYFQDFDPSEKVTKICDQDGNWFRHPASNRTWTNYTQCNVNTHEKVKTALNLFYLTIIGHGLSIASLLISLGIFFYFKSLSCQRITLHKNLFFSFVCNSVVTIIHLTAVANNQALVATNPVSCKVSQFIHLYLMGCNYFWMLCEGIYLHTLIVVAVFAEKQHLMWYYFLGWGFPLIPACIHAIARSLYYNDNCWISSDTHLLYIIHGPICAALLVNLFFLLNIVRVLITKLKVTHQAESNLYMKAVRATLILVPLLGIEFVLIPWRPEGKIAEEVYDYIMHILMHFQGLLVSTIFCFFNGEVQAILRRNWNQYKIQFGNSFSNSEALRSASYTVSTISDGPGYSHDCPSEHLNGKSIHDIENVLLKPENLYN

[31] = target: T1, Calcitonin gene-related peptide type 1 receptor; assay: Displacement of [I125]CGRP from human CGRP receptor in SK-N-MC cells; assay type: cell-based
[32] = Displacement of [I125]CGRP from marmoset CGRP receptor; parameters: species or system Callithrix jacchus
[33] = target: Calcitonin gene-related peptide type 1 receptor (Rattus norvegicus, UniProt Q63118+Q9JJ74); assay: Displacement of [I125]CGRP from rat CGRP receptor
Chain of Calcitonin gene-related peptide type 1 receptor (Rattus norvegicus, UniProt Q63118+Q9JJ74) (Q63118 whole entry, one chain of several): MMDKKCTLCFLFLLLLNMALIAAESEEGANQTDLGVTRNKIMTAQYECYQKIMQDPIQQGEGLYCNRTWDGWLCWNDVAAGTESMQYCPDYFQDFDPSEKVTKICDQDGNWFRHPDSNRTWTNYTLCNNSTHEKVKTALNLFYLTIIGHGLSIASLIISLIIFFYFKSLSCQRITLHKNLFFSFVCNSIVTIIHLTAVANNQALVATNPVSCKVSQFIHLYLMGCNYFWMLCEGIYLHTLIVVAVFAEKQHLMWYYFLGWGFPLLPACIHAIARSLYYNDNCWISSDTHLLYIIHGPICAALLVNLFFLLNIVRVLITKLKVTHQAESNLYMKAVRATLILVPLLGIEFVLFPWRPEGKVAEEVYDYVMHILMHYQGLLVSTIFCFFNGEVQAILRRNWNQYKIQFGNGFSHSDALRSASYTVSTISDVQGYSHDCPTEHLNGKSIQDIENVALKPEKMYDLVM

Cytochrome P450 2C19 = Cytochrome P450 2C19 (Homo sapiens, UniProt P33261); assay: Inhibition of human recombinant CYP2C19 expressed in insect microsomes
Chain of Cytochrome P450 2C19 (P33261 whole entry): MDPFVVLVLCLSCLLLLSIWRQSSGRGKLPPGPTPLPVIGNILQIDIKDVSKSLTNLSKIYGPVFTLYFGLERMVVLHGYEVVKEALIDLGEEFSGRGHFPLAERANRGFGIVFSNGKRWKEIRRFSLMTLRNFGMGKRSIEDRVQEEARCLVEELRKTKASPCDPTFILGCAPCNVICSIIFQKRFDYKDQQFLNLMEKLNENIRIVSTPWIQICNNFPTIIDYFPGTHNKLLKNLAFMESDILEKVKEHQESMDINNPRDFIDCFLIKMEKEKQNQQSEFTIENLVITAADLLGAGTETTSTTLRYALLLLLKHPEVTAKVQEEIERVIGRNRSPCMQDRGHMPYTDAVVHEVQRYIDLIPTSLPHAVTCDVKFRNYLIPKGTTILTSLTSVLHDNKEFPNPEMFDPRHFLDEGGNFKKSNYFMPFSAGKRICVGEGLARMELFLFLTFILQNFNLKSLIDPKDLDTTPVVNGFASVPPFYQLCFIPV

Cytochrome P450 2C9 = Cytochrome P450 2C9 (Homo sapiens, UniProt P11712); assay: Inhibition of human recombinant CYP2C9 expressed in insect microsomes
Chain of Cytochrome P450 2C9 (P11712 whole entry): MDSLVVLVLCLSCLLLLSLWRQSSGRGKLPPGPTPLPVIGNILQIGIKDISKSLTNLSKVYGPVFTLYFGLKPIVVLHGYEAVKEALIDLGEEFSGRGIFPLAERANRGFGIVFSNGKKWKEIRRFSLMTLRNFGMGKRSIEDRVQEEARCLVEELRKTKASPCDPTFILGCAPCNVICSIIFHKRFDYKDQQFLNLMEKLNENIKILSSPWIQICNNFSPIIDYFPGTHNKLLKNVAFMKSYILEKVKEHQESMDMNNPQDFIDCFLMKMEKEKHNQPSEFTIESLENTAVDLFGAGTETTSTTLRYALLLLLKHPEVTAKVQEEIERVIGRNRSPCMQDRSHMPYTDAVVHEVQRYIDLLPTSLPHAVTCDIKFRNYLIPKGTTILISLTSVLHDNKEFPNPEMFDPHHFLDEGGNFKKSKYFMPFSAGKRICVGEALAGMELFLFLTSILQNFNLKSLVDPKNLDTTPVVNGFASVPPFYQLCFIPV

[34] = Displacement of [I125]AM from adrenomedullin 1 receptor expressed in CHO cells; assay type: cell-based
[35] = Displacement of [I125]AM from adrenomedullin 2 receptor expressed in CHO cells; assay type: cell-based
Calcitonin receptor = target: T2, Calcitonin receptor (Homo sapiens, UniProt P30988); assay: Displacement of [125I]calcitonin from calcitonin receptor in human T47D cells; assay type: cell-based
T2 sequence (P30988 whole entry): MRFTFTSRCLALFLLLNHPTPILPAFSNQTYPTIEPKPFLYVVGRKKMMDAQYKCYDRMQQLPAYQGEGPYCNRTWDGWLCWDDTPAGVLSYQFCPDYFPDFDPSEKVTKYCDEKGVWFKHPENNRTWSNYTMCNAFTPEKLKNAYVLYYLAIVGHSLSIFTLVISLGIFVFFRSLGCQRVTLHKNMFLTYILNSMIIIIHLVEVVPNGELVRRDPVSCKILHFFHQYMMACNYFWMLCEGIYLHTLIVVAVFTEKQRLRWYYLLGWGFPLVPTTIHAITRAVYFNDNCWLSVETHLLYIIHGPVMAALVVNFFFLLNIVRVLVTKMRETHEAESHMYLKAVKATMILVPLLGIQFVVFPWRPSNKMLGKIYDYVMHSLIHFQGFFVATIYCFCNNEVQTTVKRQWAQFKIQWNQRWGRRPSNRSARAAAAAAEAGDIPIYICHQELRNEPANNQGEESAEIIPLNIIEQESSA

[36] = Displacement of [I125]AMY from amylin 1 receptor expressed in CHO cells; assay type: cell-based
[37] = Displacement of [I125]AMY from amylin 3 receptor expressed in CHO cells; assay type: cell-based
[38] = Ex vivo reversal of human alpha CGRP-induced artery dilation in human intracranial artery; assay type: functional
How it was run: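 Human intracranial artery rings were wire-mounted on a force transducer and contracted with 10 mM KCl. They were then fully dilated with 1 nM hαCGRP. Antagonist was added cumulatively in half-log increments to reverse the dilation.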

[39] = Cmax in New Zealand white rabbit at 1.0 mg/kg, intranasally; conditions: in vivo, inhaled or intranasal
Cytochrome P450 3A4 [40] = target: T3, Cytochrome P450 3A4 (Homo sapiens, UniProt P08684); assay: Inhibition of recombinant CYP3A4 expressed in insect microsomes after 45 mins in presence of BZR substrate; assay type: ADME, Microsome
T3 sequence (P08684 whole entry): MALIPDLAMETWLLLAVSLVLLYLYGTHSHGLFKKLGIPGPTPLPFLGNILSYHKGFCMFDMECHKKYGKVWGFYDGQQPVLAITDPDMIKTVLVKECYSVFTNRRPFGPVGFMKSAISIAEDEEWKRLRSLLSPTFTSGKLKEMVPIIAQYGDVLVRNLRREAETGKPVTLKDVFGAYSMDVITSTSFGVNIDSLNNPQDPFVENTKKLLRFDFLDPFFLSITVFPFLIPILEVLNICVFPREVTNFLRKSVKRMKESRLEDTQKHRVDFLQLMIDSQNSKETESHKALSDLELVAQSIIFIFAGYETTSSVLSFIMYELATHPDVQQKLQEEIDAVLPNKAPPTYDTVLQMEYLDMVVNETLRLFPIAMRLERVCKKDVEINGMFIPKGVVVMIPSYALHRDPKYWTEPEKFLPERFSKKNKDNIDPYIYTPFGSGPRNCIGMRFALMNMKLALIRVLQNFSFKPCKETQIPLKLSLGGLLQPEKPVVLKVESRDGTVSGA

Cytochrome P450 3A4 [41] = target: T3, Cytochrome P450 3A4; assay: Inhibition of recombinant CYP3A4 expressed in insect microsomes after 20 mins in presence of BFC substrate; assay type: ADME, Microsome
[42] = Aqueous solubility of compound; assay type: physicochemical; conditions: buffer; how it was run: as §3
[43] = Aqueous solubility of compound at pH 5; assay type: physicochemical

Structure (SMILES): Cc1cc(C[C@@H](NC(=O)N2CCC(N3Cc4cccc(F)c4NC3=O)CC2)C(=O)N2CCC(N3CCCCC3)CC2)cc2cn[nH]c12
- Kb [1]: 0.028 nM
- EC50 [2]: 311 nM
- Activity (Callithrix jacchus [3]): Active
- Activity (Callithrix jacchus [4]): Active
- Activity (Callithrix jacchus [5]): inactive
- Activity (Callithrix jacchus [6]): inactive
- bioavailability [7]: ≤ 0.3%
- bioavailability [8]: ≤ 0.3%
- Papp [9]: < 1.5 ×10⁻⁶ cm/s
- solubility [10]: > 500 mg/mL
- Cmax (Oryctolagus cuniculus [11]): 8200 nM
- Tmax [12]: 1.98 min
- AUC (Oryctolagus cuniculus [13]): 1.1 µM·h
- clearance [14]: 13 mL/min/kg
- Vd [15]: 2.7 L/kg
- half-life [16]: 660 min
- Tmax [17]: 10.2 min
- AUC (Oryctolagus cuniculus [18]): 1.3 µM·h
- F (Oryctolagus cuniculus [19]): 59%
- Cmax [20]: 360 nM
- Tmax [21]: 10.2 min
- AUC [22]: 0.36 µM·h
- bioavailability [23]: 55.2%
- concentration at 24 h [24]: > 10 nM
- bioavailability [25]: 73%
- bioavailability [26]: 81%
- bioavailability [27]: 43%
- bioavailability [28]: 76%
- fraction unbound at 10 µM [29]: 0.35
- EC50 [30]: 0.0345 nM
- Ki [31]: 0.0128 nM
- Ki [32]: 0.078 nM
- Ki [33]: > 1000 nM
- IC50 (Cytochrome P450 2C19): > 40000 nM
- IC50 (Cytochrome P450 2C9): > 40000 nM
- Ki [34]: > 5000 nM
- Ki [35]: > 5000 nM
- Ki (Calcitonin receptor): > 5000 nM
- Ki [36]: > 500 nM
- Ki [37]: > 5000 nM
- EC50 [38]: 0.06 nM
- Cmax [39]: 1200 nM

Structure (SMILES): O=C(N[C@H](Cc1csc2ccccc12)C(=O)N1CCC(N2CCCCC2)CC1)N1CCC(N2Cc3ccccc3NC2=O)CC1
- Ki [31]: 0.55 nM
- IC50 (Cytochrome P450 3A4 [40]): 84 nM
- IC50 (Cytochrome P450 3A4 [41]): 870 nM
- Activity [42]: Not Active

Structure (SMILES): O=C(N[C@H](Cc1ccc2[nH]ncc2c1)C(=O)N1CCC(N2CCCCC2)CC1)N1CCC(N2Cc3ccccc3NC2=O)CC1
- IC50 (Cytochrome P450 3A4 [40]): 4000 nM
- IC50 (Cytochrome P450 3A4 [41]): > 40000 nM
- Activity [42]: Not Active

Structure (SMILES): Cc1cc(C[C@@H](NC(=O)N2CCC(N3Cc4ccccc4NC3=O)CC2)C(=O)N2CCC(N3CCCCC3)CC2)cc2cn[nH]c12
- solubility [43]: 15 mg/mL (≈ 23.9 mM)
- Ki [31]: 0.01 nM
